{"source": "ChEMBL document CHEMBL3286371", "about": "“wALADin benzimidazoles differentially modulate the function of porphobilinogen synthase orthologs” (J Med Chem, 2014)", "key": {"[1]": {"target": "T1, Delta-aminolevulinic acid dehydratase (Wolbachia sp. subsp. Brugia malayi (strain TRS)) (UniProt Q5GSR3)", "T1 sequence (whole entry)": "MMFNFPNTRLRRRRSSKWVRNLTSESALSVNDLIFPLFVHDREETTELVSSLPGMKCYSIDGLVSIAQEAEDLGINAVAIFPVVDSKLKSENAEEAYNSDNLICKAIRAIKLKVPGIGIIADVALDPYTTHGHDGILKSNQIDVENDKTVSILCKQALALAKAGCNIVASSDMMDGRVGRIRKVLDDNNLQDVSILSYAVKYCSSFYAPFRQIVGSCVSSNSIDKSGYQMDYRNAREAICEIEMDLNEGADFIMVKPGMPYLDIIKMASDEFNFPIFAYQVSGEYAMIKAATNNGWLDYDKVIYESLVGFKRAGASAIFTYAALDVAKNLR", "settings": "25 to 2500 uM"}, "[2]": {"target": "T2, Delta-aminolevulinic acid dehydratase (Escherichia coli (strain K12)) (UniProt P0ACB2)", "T2 sequence (whole entry)": "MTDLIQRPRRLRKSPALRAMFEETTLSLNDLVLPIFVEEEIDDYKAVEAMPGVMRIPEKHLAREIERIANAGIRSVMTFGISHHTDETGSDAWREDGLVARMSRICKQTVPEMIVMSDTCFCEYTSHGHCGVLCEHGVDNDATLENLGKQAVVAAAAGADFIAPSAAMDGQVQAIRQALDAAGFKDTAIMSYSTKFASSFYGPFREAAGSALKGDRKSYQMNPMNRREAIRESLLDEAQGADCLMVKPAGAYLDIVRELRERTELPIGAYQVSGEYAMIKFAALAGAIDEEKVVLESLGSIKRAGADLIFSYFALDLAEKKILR", "assay": "Stimulation of Escherichia coli recombinant PBGS assessed as reduction in Mg2+-induced conversion of dimer to octamer at 8 to 2000 uM by nondenaturing PAGE analysis", "method_in_brief": "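EcPBGS (3 μg) preincubated 20 min at 37 °C in BTP pH 8.1 buffer with varied Mg2+, Zn2+ and wALADin1. Run on 7.5% nondenaturing PAGE; Coomassie stain plus in-gel activity with 500 μM 5-ALA and Ehrlich's reagent.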"}, "[3]": {"target": "Delta-aminolevulinic acid dehydratase (Pseudomonas aeruginosa (strain ATCC 15692 / PAO1 / 1C / PRS 101 / LMG12228)) (UniProt Q59643)", "sequence (Q59643 whole entry)": "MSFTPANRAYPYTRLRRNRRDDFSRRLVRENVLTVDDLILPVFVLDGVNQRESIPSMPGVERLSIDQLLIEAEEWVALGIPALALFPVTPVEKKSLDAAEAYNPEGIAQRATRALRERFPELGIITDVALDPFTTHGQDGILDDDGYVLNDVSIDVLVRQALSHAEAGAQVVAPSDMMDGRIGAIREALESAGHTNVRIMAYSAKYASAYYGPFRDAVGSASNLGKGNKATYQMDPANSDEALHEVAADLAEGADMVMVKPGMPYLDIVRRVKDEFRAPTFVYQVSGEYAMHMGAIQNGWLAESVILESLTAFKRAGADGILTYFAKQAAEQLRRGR", "assay": "Stimulation of Pseudomonas aeruginosa PAO1 recombinant PBGS assessed as stabilization of dimeric form at 8 to 2000 uM by nondenaturing PAGE analysis in presence of Mg2+ and K+", "method_in_brief": "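PaPBGS (3 μg) preincubated 20 min at 37 °C in assay buffer with 1 mM Mg2+, 100 mM K+ and wALADin1, no 5-ALA. Run on 7.5% nondenaturing PAGE at 4 °C for 15–20 h. Coomassie for oligomer state; in-gel activity with 500 μM 5-ALA stained with Ehrlich's reagent.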"}, "[4]": {"target": "Delta-aminolevulinic acid dehydratase (Pseudomonas aeruginosa (strain ATCC 15692 / PAO1 / 1C / PRS 101 / LMG12228)) (UniProt Q59643)", "assay": "Stimulation of Pseudomonas aeruginosa PAO1 recombinant PBGS using 5 mM 5-ALA as substrate assessed as increase in Vmax at 50 to 200 uM at pH 8 by buffer scan assay in presence of 1 mM MgCl2 and 1 to 1000 mM KCl"}, "[5]": {"target": "T3, Delta-aminolevulinic acid dehydratase, chloroplastic (Pisum sativum) (UniProt P30124)", "T3 sequence (whole entry)": "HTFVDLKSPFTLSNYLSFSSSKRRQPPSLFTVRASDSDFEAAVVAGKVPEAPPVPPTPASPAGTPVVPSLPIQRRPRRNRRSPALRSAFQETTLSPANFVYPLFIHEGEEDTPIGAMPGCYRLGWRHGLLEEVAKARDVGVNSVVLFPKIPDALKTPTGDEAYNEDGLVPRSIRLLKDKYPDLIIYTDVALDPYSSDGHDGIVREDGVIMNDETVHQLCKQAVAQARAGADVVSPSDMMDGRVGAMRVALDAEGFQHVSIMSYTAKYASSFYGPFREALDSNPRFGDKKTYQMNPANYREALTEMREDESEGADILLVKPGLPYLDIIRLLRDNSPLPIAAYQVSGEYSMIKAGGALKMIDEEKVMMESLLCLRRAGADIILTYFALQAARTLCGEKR", "assay": "Inhibition of Pisum sativum PBGS using 10 mM 5-ALA as substrate assessed as decrease in enzyme activity at 6.25 to 100 uM in presence of MgCl2", "settings": "Lathyrus oleraceus"}, "[6]": {"target": "T4, Delta-aminolevulinic acid dehydratase, chloroplastic (Pisum sativum, UniProt P30124)", "T4 sequence (P30124 whole entry)": "T3 sequence (whole entry)", "assay": "Inhibition of Pisum sativum PBGS using 5-ALA as substrate", "parameters": "species or system Lathyrus oleraceus", "method_in_brief": "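Pea (P. sativum) PBGS at 300 nM subunit in 100 mM BTP-HCl pH 8.5 with 1 mM MgCl2, 5 mM DTT and 0.2 mM 5-ALA, 15 min at 36 °C. Porphobilinogen detected with Ehrlich's reagent. Activity normalized to 6.7% DMSO control as 100%. IC50 from variable-slope normalized-response fit.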"}}, "note": "Activity calls are given as the source filed them. The rule behind the calls is not given here.", "data": [{"smiles": "O=C(O)c1ccc2c(c1)nc(CCNC(=O)c1cccs1)n2Cc1cccc(C(F)(F)F)c1", "values": [{"measurement": "inhibition", "setting": "[1]", "result": "Active"}, {"measurement": "Activity", "setting": "[2]", "result": "Active"}, {"measurement": "Activity", "setting": "[3]", "result": "inactive"}, {"measurement": "Activity", "setting": "[4]", "result": "Active"}, {"measurement": "inhibition", "setting": "[5]", "result": "Active"}, {"measurement": "IC50", "setting": "[6]", "result": 10.6, "unit": "µM"}]}]}
